According to ChEMBL document CHEMBL5303300, “EUbOPEN Chemogenomics Library - Multiplex” (2023):
Values joined by “and” are separate entries in the source; they are usually repeats but may differ in a detail not shown here. Identical values can stand only once.

Test system: Fibroblast
Assay: Multiplex assay against human fibroblast
Format: toxicity, cell-based
Details: number of replicates 2
How it was run: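 Cells stained live at seeding with Hoechst33342, BioTracker Green Microtubule Cytoskeleton Dye, MitoTracker Red and Annexin V Alexa Fluor 680 were imaged on a CQ1 microscope at 37°C and 5% CO2 after compound addition. Their classification by CellPathfinder machine-learning gating ran from Hoechst high-intensity objects versus normal cells, to healthy, pyknosed or fragmented nuclei among normal cells, to mitotic or apoptotic among pyknosed cells. Tubulin, mitochondrial-mass and membrane-permeability phenotypes are per cents of healthy-nucleus cells.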

[1] = 12 h, 1 µM, compound concentration 1 uM
[2] = 12 h, 10 µM, compound concentration 10 uM
[3] = 24 h, 1 µM, compound concentration 1 uM
[4] = 24 h, 10 µM, compound concentration 10 uM
[5] = 48 h, 1 µM, compound concentration 1 uM
[6] = 48 h, 10 µM, compound concentration 10 uM

NCC1CCC(CNc2nc(NCc3ccccc3OC(F)(F)F)ncc2[N+](=O)[O-])CC1 (stereo not given)
Population Apoptotic (%) [1]: 46% and 42% | Population Fragmented Nuclei (%) [1]: 9% | Population Healthy Nuclei (%) [1]: 68% and 62% | Population Hoechst High Intensity Objects (%) [1]: 0% | Population Membrane Permeable-Phenotype (%) [1]: 7% and 9% | Population Mitochondria Different-Phenotype (%) [1]: 1% and 2% | Population Mitotic Cells (%) [1]: 53% and 57% | Population Normal (%) [1]: 100% and 99% | Population Pyknosed Nuclei (%) [1]: 21% and 27% | Population Tubulin-Different-Phenotype (%) [1]: 60% and 45% | Total Cell Count [1]: 205 and 224 | Population Apoptotic (%) [2]: 34% and 27% | Population Fragmented Nuclei (%) [2]: 14% and 23% | Population Healthy Nuclei (%) [2]: 54% and 60% | Population Hoechst High Intensity Objects (%) [2]: 0% | Population Membrane Permeable-Phenotype (%) [2]: 6% and 9% | Population Mitochondria Different-Phenotype (%) [2]: 28% and 18% | Population Mitotic Cells (%) [2]: 65% and 72% | Population Normal (%) [2]: 100% | Population Pyknosed Nuclei (%) [2]: 31% and 16% | Population Tubulin-Different-Phenotype (%) [2]: 84% and 87% | Total Cell Count [2]: 135 and 286 | Population Apoptotic (%) [3]: 64% and 60% | Population Fragmented Nuclei (%) [3]: 10% and 15% | Population Healthy Nuclei (%) [3]: 67% and 62% | Population Hoechst High Intensity Objects (%) [3]: 0% and 1% | Population Membrane Permeable-Phenotype (%) [3]: 0% and 1% | Population Mitochondria Different-Phenotype (%) [3]: 8% | Population Mitotic Cells (%) [3]: 35% and 40% | Population Normal (%) [3]: 100% and 98% | Population Pyknosed Nuclei (%) [3]: 22% and 21% | Population Tubulin-Different-Phenotype (%) [3]: 50% and 37% | Total Cell Count [3]: 202 and 217 | Population Apoptotic (%) [4]: 81% and 62% | Population Fragmented Nuclei (%) [4]: 21% and 22% | Population Healthy Nuclei (%) [4]: 58% and 67% | Population Hoechst High Intensity Objects (%) [4]: 0% | Population Membrane Permeable-Phenotype (%) [4]: 5% and 3% | Population Mitochondria Different-Phenotype (%) [4]: 54% and 59% | Population Mitotic Cells (%) [4]: 18% and 37% | Population Normal (%) [4]: 100% | Population Pyknosed Nuclei (%) [4]: 20% and 9% | Population Tubulin-Different-Phenotype (%) [4]: 93% | Total Cell Count [4]: 132 and 274 | Population Apoptotic (%) [5]: 70% and 72% | Population Fragmented Nuclei (%) [5]: 10% and 13% | Population Healthy Nuclei (%) [5]: 72% and 65% | Population Hoechst High Intensity Objects (%) [5]: 0% | Population Membrane Permeable-Phenotype (%) [5]: 4% and 3% | Population Mitochondria Different-Phenotype (%) [5]: 2% and 4% | Population Mitotic Cells (%) [5]: 29% and 27% | Population Normal (%) [5]: 100% | Population Pyknosed Nuclei (%) [5]: 16% and 20% | Population Tubulin-Different-Phenotype (%) [5]: 38% and 35% | Total Cell Count [5]: 210 and 217 | Population Apoptotic (%) [6]: 90% and 66% | Population Fragmented Nuclei (%) [6]: 28% and 36% | Population Healthy Nuclei (%) [6]: 65% and 58% | Population Hoechst High Intensity Objects (%) [6]: 1% and 0% | Population Membrane Permeable-Phenotype (%) [6]: 0% and 4% | Population Mitochondria Different-Phenotype (%) [6]: 34% and 30% | Population Normal (%) [6]: 98% and 99% | Population Pyknosed Nuclei (%) [6]: 6% and 4% | Population Tubulin-Different-Phenotype (%) [6]: 92% and 91% | Total Cell Count [6]: 160 and 339

CS(=O)(=O)c1ccc(C(=O)Nc2cccc(COc3ccc(Br)cc3CN3CC[C@H](O)C3)c2)cc1.O=CO
Population Fragmented Nuclei (%) [1]: 13% and 4% | Population Healthy Nuclei (%) [1]: 48% and 65% | Population Hoechst High Intensity Objects (%) [1]: 0% | Population Mitotic Cells (%) [1]: 52% | Population Normal (%) [1]: 100% | Population Pyknosed Nuclei (%) [1]: 37% and 30% | Total Cell Count [1]: 166 and 138 | Population Fragmented Nuclei (%) [2]: 15% and 22% | Population Healthy Nuclei (%) [2]: 55% and 64% | Population Hoechst High Intensity Objects (%) [2]: 0% | Population Mitotic Cells (%) [2]: 51% | Population Normal (%) [2]: 100% | Population Pyknosed Nuclei (%) [2]: 30% | Total Cell Count [2]: 180 and 311 | Population Fragmented Nuclei (%) [3]: 9% and 14% | Population Healthy Nuclei (%) [3]: 54% and 50% | Population Hoechst High Intensity Objects (%) [3]: 0% | Population Normal (%) [3]: 100% and 99% | Total Cell Count [3]: 142 and 175 | Population Fragmented Nuclei (%) [4]: 18% and 28% | Population Healthy Nuclei (%) [4]: 57% and 60% | Population Hoechst High Intensity Objects (%) [4]: 0% | Population Mitotic Cells (%) [4]: 29% and 31% | Population Normal (%) [4]: 99% | Population Pyknosed Nuclei (%) [4]: 10% | Total Cell Count [4]: 214 and 336 | Population Fragmented Nuclei (%) [5]: 14% and 21% | Population Healthy Nuclei (%) [5]: 55% and 59% | Population Hoechst High Intensity Objects (%) [5]: 0% and 1% | Population Mitotic Cells (%) [5]: 36% and 22% | Population Normal (%) [5]: 100% and 98% | Population Pyknosed Nuclei (%) [5]: 29% and 19% | Total Cell Count [5]: 147 and 164 | Population Fragmented Nuclei (%) [6]: 28% and 31% | Population Healthy Nuclei (%) [6]: 62% and 61% | Population Hoechst High Intensity Objects (%) [6]: 0% | Population Mitotic Cells (%) [6]: 4% and 13% | Population Normal (%) [6]: 100% and 99% | Population Pyknosed Nuclei (%) [6]: 9% | Total Cell Count [6]: 253 and 402
